# Results reported in ChEMBL document CHEMBL1156262, “Substituted benzothiophene or benzofuran derivatives as a novel class of bone morphogenetic protein-2 up-regulators: synthesis, structure-activity relationships, and preventive bone loss efficacies in senescence accelerated mice (SAMP6) and ovariectomized rats” (J Med Chem, 2010).
# Active and inactive are the calls of the source. The calls are words filed in the database; no cut-off is given here.
# Legend:
# [1] = Induction of BMP2 expression in mouse calcarial MC3T3-E1 cells stably transfected with mouse BMP2 promotor-luciferase assessed as upregulation rate at 4 uM; assay type: functional, cell-based
# Outline: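 Reporter assay in murine calvarial MC3T3-E1 cells stably carrying the mouse BMP-2 promoter fused to firefly luciferase (pGL4BMP-2). Cells grown in DMEM with 10% heat-inactivated FBS at 37 °C and 5% CO2. Test compounds at 4.0 μM; lovastatin at 0.4 μM as positive control; 0.1% DMSO as negative control. Up-regulation rate = (RLU of test − RLU of negative control)/RLU of negative control × 100.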
# Mus musculus [2] = assay: Induction of bone mineral density in SAMP6 mouse assessed as spine BMD at 30 mg/kg/day, po measured last 2 months; assay type: functional, organism-based
# Outline: (§1)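 SAMP6 mice, 5 months old, n = 5 per group, given compound in 0.5% methylcellulose by gavage daily. Dual-energy X-ray absorptiometry under pentobarbital anaesthesia (50 mg/kg ip), animals prone, at 0, 4, 8 and 12 weeks of treatment. Regions of interest were whole body, spine and left hind leg.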
# Mus musculus [3] = assay: Induction of bone mineral density in SAMP6 mouse assessed as whole body BMD at 30 mg/kg/day, po measured after 2 months; assay type: functional, organism-based; outline: as §1
# Mus musculus [4] = assay: Induction of bone mineral density in SAMP6 mouse assessed as whole body BMD at 10 mg/kg/day, po measured after 2 months; assay type: functional, organism-based; settings: 30 mg/kg, in the assay text read “30 mg/kg/day” for “10 mg/kg/day”; outline: as §1
# Mus musculus [5] = assay: Induction of bone mineral density in SAMP6 mouse assessed as whole body BMD at 10 mg/kg/day, po measured after 1 month; assay type: functional, organism-based; settings: 30 mg/kg, in the assay text read “30 mg/kg/day” for “10 mg/kg/day”; outline: as §1
# Mus musculus [6] = assay: Induction of bone mineral density in SAMP6 mouse assessed as whole body BMD at 30 mg/kg/day, po measured after 3 months; assay type: functional; outline: as §1
# Mus musculus [7] = assay: Induction of bone mineral density in SAMP6 mouse assessed as spine BMD at 30 mg/kg/day, po measured after 3 months; assay type: functional; outline: as §1
# Mus musculus [8] = assay: Induction of bone mineral density in SAMP6 mouse assessed as left hind leg BMD at 30 mg/kg/day, po measured after 3 months; assay type: functional; outline: as §1
# Mus musculus [9] = assay: Induction of bone formation in SAMP6 mouse right femora assessed as trabecular bone volume percentage at 30 mg/kg/day, po measured after 3 months by bone histomorphometry; assay type: functional, Trabecula
# Outline: (§2)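 SAMP6 mice, 5 months old, n = 5 per group (3 male, 2 female), randomized by initial BMD. Given compound in 0.5% methylcellulose by gavage daily for 3 months. Proximal third of the right femur fixed in 4% paraformaldehyde, cut as undecalcified sections, and scored by image analysis for histomorphometry.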
# Mus musculus [10] = assay: Induction of bone formation in SAMP6 mouse right femora assessed as trabecular formation surface percentage at 30 mg/kg/day, po measured after 3 months by bone histomorphometry; assay type: functional, Trabecula; outline: as §2
# Mus musculus [11] = assay: Induction of bone formation in SAMP6 mouse right femora assessed as trabecular resorption surface percentage at 30 mg/kg/day, po measured after 3 months by bone histomorphometry; assay type: functional, Trabecula; outline: as §2
# Mus musculus [12] = assay: Induction of bone formation in SAMP6 mouse right femora assessed as average osteoid width at 30 mg/kg/day, po measured after 3 months by bone histomorphometry; assay type: functional; outline: as §2
# Mus musculus [13] = assay: Induction of BMP2 expression in SAMP6 mouse osteoblast at 10 mg/kg/day, po after 3 months by immunohistochemical analysis; assay type: functional, organism-based
# Outline: (§3)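 SAMP6 mice, 5 months old, male and female, n = 5 per group (3 male, 2 female). Dosed by gavage with compound suspended in 0.5% methylcellulose daily for 3 months; the vehicle group received methylcellulose only. Proximal third of the left femur fixed in 4% neutral paraformaldehyde for 24 h, decalcified in 10% EDTA at 4 °C for 4 weeks, then frozen-sectioned at 5 μm. Stained with rabbit polyclonal anti-BMP-2 and an alkaline phosphatase secondary. BMP-2-positive area was taken as a percentage of bone tissue area, averaged over five fields below the epiphyseal plate.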
# Mus musculus [14] = assay: Induction of BMP2 expression in SAMP6 mouse osteoblast at 30 mg/kg/day, po after 3 months by immunohistochemical analysis; assay type: functional, organism-based; outline: as §3
# Mus musculus [15] = assay: Induction of BMP2 expression in SAMP6 mouse bone marrow stroma at 30 mg/kg/day, po after 3 months by immunohistochemical analysis; assay type: functional, organism-based; outline: as §3
# Mus musculus [16] = assay: Induction of BMP2 expression in SAMP6 mouse cartilage cells at 30 mg/kg/day, po after 3 months by immunohistochemical analysis; assay type: functional, organism-based; outline: as §3
# Mus musculus [17] = assay: Toxicity in SAMP6 mouse assessed as pathological changes in heart at 30 mg/kg/day, po after 3 months by histomorphology; assay type: organism-based; design: route oral; settings: in vivo
# Outline: (§4)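 SAMP6 mice, n = 5 per group, dosed orally at 30 mg/kg/day in 0.5% methylcellulose for 3 months. Heart, liver, spleen, lung and kidney harvested, weighed and examined histologically. Organ/body weight indexes, body weight, and 24 h water and food intake (g/g body weight) compared with vehicle controls.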
# Mus musculus [18] = assay: Toxicity in SAMP6 mouse assessed as pathological changes in spleen at 30 mg/kg/day, po after 3 months by histomorphology; assay type: organism-based; design: route oral; settings: in vivo; outline: as §4
# Mus musculus [19] = assay: Toxicity in SAMP6 mouse assessed as pathological changes in liver at 30 mg/kg/day, po after 3 months by histomorphology; assay type: organism-based; design: route oral; settings: in vivo; outline: as §4
# Mus musculus [20] = assay: Toxicity in SAMP6 mouse assessed as pathological changes in lung at 30 mg/kg/day, po after 3 months by histomorphology; assay type: organism-based; design: route oral; settings: in vivo; outline: as §4
# Mus musculus [21] = assay: Toxicity in SAMP6 mouse assessed as pathological changes in kidney at 30 mg/kg/day, po after 3 months by histomorphology; assay type: organism-based; design: route oral; settings: in vivo; outline: as §4
# Mus musculus [22] = assay: Toxicity in SAMP6 mouse assessed as increase in body weight at 30 mg/kg/day, po after 3 months; assay type: organism-based; design: route oral; settings: in vivo; outline: as §4
# Mus musculus [23] = assay: Toxicity in SAMP6 mouse assessed as change in 24 hrs water consumption at 30 mg/kg/day, po after 3 months; assay type: organism-based; design: route oral; settings: in vivo; outline: as §4
# Mus musculus [24] = assay: Toxicity in SAMP6 mouse assessed as change in 24 hrs food consumption at 30 mg/kg/day, po after 3 months; assay type: organism-based; design: route oral; settings: in vivo; outline: as §4
# [25] = Toxicity in po dosed Kunming mouse assessed as mortality treated for 3 days measured after 17 days; assay type: organism-based; settings: in vivo
# Outline: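 Male and female Kunming mice (18-21 g), six per group (three males, three females), were dosed orally at 500 or 700 (mg/kg)/day for 3 days. They were closely watched for deaths over the 3 dosing days and the following 14 days (17 days in total).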
structure (smiles),measurement,setting,value
CC(=O)c1cc2ccccc2o1,Activity,[1],33.5%
COC(=O)c1ccc2sc(C(C)=O)cc2c1,Activity,[1],41.4%
CCOC(=O)c1cc2cc3c(cc2s1)OCO3,Activity,Mus musculus [2],Active
same,Activity,Mus musculus [3],Active
same,Activity,Mus musculus [4],Active
same,Activity,Mus musculus [5],Active
same,Activity,[1],64.2%
same,Activity,Mus musculus [6],0.072 g/cm2
same,Activity,Mus musculus [7],0.091 g/cm2
same,Activity,Mus musculus [8],0.053 g/cm2
same,Activity,Mus musculus [9],7.1%
same,Activity,Mus musculus [10],5.55%
same,Activity,Mus musculus [11],6.45%
same,Activity,Mus musculus [12],5.76 µm
same,Activity,Mus musculus [13],Active
same,Activity,Mus musculus [14],Active
same,Activity,Mus musculus [15],Active
same,Activity,Mus musculus [16],inactive
same,Activity,Mus musculus [17],Non-toxic
same,Activity,Mus musculus [18],Non-toxic
same,Activity,Mus musculus [19],Non-toxic
same,Activity,Mus musculus [20],Non-toxic
same,Activity,Mus musculus [21],Non-toxic
same,Activity,Mus musculus [22],Non-toxic
same,Activity,Mus musculus [23],Non-toxic
same,Activity,Mus musculus [24],Non-toxic
same,LD50 at 408 h,[25],> 500 mg/kg
C[S+]([O-])CC(=O)c1cc2cc3c(cc2s1)OCO3 (centres undefined),Activity,[1],0.6%
COc1cc2cc(C(=O)C[S+](C)[O-])sc2cc1OC (centres undefined),Activity,[1],13.5%
CCOC(=O)c1cc2c(Cl)cccc2s1,Activity,[1],-0.6%
CCOC(=O)c1ccc2sc(C(=O)/C=C/c3ccccc3Cl)cc2c1,Activity,[1],24%
COc1cc2cc(C(C)=O)sc2cc1OC,Activity,[1],37.1%
CCOC(=O)c1ccc2sc(C(=O)/C=C/c3ccc(OC)c(OC)c3OC)cc2c1,Activity,[1],-21.5%
CCOC(=O)c1cc2cccc(OC)c2o1,Activity,[1],12.4%
CS(=O)(=O)CC(=O)c1cc2cc3c(cc2s1)OCO3,Activity,[1],-9.3%
O=C(/C=C/c1ccccc1)c1cc2ccccc2o1,Activity,[1],24.4%
CCOC(=O)c1cc2cc(OC)c(OC)cc2s1,Activity,[1],49.9%
O=C(/C=C/c1ccccc1Cl)c1cc2ccccc2o1,Activity,[1],1.8%
C[S+]([O-])CC(=O)c1cc2c(Cl)cccc2s1 (centres undefined),Activity,[1],18.5%
